Experimental data from ChEMBL document CHEMBL1154780, “Synthesis of new linear guanidines and macrocyclic amidinourea derivatives endowed with high antifungal activity against Candida spp. and Aspergillus spp” (J Med Chem, 2009).
Converted amounts (≈) assume the structure as drawn.

How the values were obtained:
[1] = tested on: Candida parapsilosis; experiment: Anticandidal activity against Candida parapsilosis ATCC 34136 after 24 hrs by spectrophotometry; type: functional; details: Lodderomyces parapsilosis, ATCC 34136, 24 h
[2] = tested on: Pichia kudriavzevii; experiment: Anticandidal activity against Candida krusei ATCC 14243 after 24 hrs by spectrophotometry; type: functional; details: ATCC 14243, 24 h
[3] = tested on: Candida albicans; experiment: Anticandidal activity against Candida albicans 53T after 24 hrs by spectrophotometry; type: functional
[4] = tested on: Nakaseomyces glabratus; experiment: Anticandidal activity against Candida glabrata 70E after 24 hrs by spectrophotometry; type: functional
[5] = tested on: Candida albicans; experiment: Anticandidal activity against Candida albicans 15T after 24 hrs by spectrophotometry; type: functional
[6] = tested on: Pichia kudriavzevii; experiment: Anticandidal activity against Candida krusei 193T after 24 hrs by spectrophotometry; type: functional
[7] = tested on: Candida parapsilosis; experiment: Anticandidal activity against Candida parapsilosis 64E after 24 hrs by spectrophotometry; type: functional; details: Lodderomyces parapsilosis
[8] = tested on: Candida parapsilosis; experiment: Anticandidal activity against Candida parapsilosis 81E after 24 hrs by spectrophotometry; type: functional; details: Lodderomyces parapsilosis
[9] = tested on: Candida albicans; experiment: Anticandidal activity against Candida albicans 4T after 24 hrs by spectrophotometry; type: functional
[10] = tested on: Candida albicans; experiment: Anticandidal activity against Candida albicans ATCC 60193 after 24 hrs by spectrophotometry; type: functional; details: ATCC 60193, 24 h
[11] = tested on: Candida tropicalis; experiment: Anticandidal activity against Candida tropicalis 86E after 24 hrs by spectrophotometry; type: functional
[12] = Therapeutic index, ratio of drug level reducing 50% viability of human lymphocytes at 37 degC to MIC50 for Candida sp.
Outline: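 Index is the lymphocyte concentration giving 50% viability at 37 °C divided by MIC50 for each Candida species; lymphocytes were exposed to 0–50 μM.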

[13] = tested on: Aspergillus fumigatus; experiment: Antifungal activity against Aspergillus fumigatus isolated from patient bronchoalveolar lavage fluid after 48 hrs by broth microdilution method; type: functional; details: Lung
[14] = Therapeutic index, ratio of drug level reducing 50% viability of human lymphocytes at 25 degC to MIC50 for Candida sp.
[15] = Cytotoxicity against human lymphocytes assessed as cell viability up to 30 uM; type: cell-based, Lymphocyte; details: read-out: Activity
Outline: (§1)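 Human lymphocytes exposed to compound at concentrations between 0 and 50 μM, at both 25 and 37 °C; read-out is percent cell viability.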

[16] = tested on: Aspergillus flavus; experiment: Antifungal activity against Aspergillus flavus isolated from patient sputum after 48 hrs by broth microdilution method; type: functional
[17] = Cytotoxicity against human lymphocytes at 40 uM; type: cell-based; details: lymphocyte; outline: as §1
[18] = tested on: Aspergillus niger; experiment: Antifungal activity against Aspergillus niger isolated from patient sputum after 48 hrs by broth microdilution method; type: functional
[19] = tested on: Aspergillus fumigatus; experiment: Antifungal activity against Aspergillus fumigatus isolated from patient sputum after 48 hrs by broth microdilution method; type: functional
[20] = tested on: Aspergillus terreus; experiment: Antifungal activity against Aspergillus terreus isolated from patient bronchoalveolar lavage fluid after 48 hrs by broth microdilution method; type: functional; details: Lung
[21] = tested on: Aspergillus versicolor; experiment: Antifungal activity against Aspergillus versicolor isolated from patient sputum after 48 hrs by broth microdilution method; type: functional
[22] = Cytotoxicity against human lymphocytes at 50 uM; type: cell-based; details: lymphocyte; outline: as §1
[23] = tested on: Aspergillus versicolor; experiment: Antifungal activity against Aspergillus versicolor isolated from patient skin after 48 hrs by broth microdilution method; type: functional
[24] = tested on: Aspergillus niger; experiment: Antifungal activity against Aspergillus niger isolated from patient nasal swab after 48 hrs by broth microdilution method; type: functional

Compound	MIC [1]	MIC [2]	MIC [3]	MIC [4]	MIC [5]	MIC [6]	MIC [7]	MIC [8]	MIC [9]	MIC [10]	MIC [11]	also measured
N=C(N)NCCCCCCCCNCCCCCCCCNC(=N)NCC1CC1	80 µM (≈ 32.8 µg/mL)	5 µM (≈ 2.05 µg/mL)	10 µM (≈ 4.1 µg/mL)	20 µM (≈ 8.19 µg/mL)	20 µM (≈ 8.19 µg/mL)	10 µM (≈ 4.1 µg/mL)	5 µM (≈ 2.05 µg/mL)	20 µM (≈ 8.19 µg/mL)	10 µM (≈ 4.1 µg/mL)	20 µM (≈ 8.19 µg/mL)	5 µM (≈ 2.05 µg/mL)	–
CC(C)=CCNC(=N)NCCCCCCCCNCCCCCCCCNC(=N)N	> 80 µM	40 µM (≈ 16.9 µg/mL)	80 µM (≈ 33.9 µg/mL)	80 µM (≈ 33.9 µg/mL)	40 µM (≈ 16.9 µg/mL)	20 µM (≈ 8.47 µg/mL)	> 80 µM	40 µM (≈ 16.9 µg/mL)	80 µM (≈ 33.9 µg/mL)	80 µM (≈ 33.9 µg/mL)	20 µM (≈ 8.47 µg/mL)	–
CC(C)=CCNC(=N)NCCCCCCCCNCCCCCCCCNC(=N)NCC=C(C)C	> 80 µM	40 µM (≈ 19.7 µg/mL)	80 µM (≈ 39.3 µg/mL)	> 80 µM	> 80 µM	80 µM (≈ 39.3 µg/mL)	> 80 µM	> 80 µM	80 µM (≈ 39.3 µg/mL)	> 80 µM	> 80 µM	–
CC(C)=CCNC(=N)NCCCCCCCCN1CCCCCCCCNC(=N)NC1=O	> 80 µM	10 µM (≈ 4.5 µg/mL)	20 µM (≈ 8.99 µg/mL)	80 µM (≈ 36 µg/mL)	20 µM (≈ 8.99 µg/mL)	20 µM (≈ 8.99 µg/mL)	> 80 µM	40 µM (≈ 18 µg/mL)	20 µM (≈ 8.99 µg/mL)	40 µM (≈ 18 µg/mL)	20 µM (≈ 8.99 µg/mL)	–
N=C(NCCCCCCCCN1CCCCCCCCNC(=N)NC1=O)NCc1ccccc1	80 µM (≈ 37.7 µg/mL)	20 µM (≈ 9.43 µg/mL)	2.5 µM (≈ 1.18 µg/mL)	40 µM (≈ 18.9 µg/mL)	5 µM (≈ 2.36 µg/mL)	10 µM (≈ 4.72 µg/mL)	20 µM (≈ 9.43 µg/mL)	20 µM (≈ 9.43 µg/mL)	2.5 µM (≈ 1.18 µg/mL)	2.5 µM (≈ 1.18 µg/mL)	2.5 µM (≈ 1.18 µg/mL)	–
N=C(N)NCCCCCCCCN(CCCCCCCCNC(=N)N)C(=N)N	> 80 µM	10 µM (≈ 3.98 µg/mL)	20 µM (≈ 7.95 µg/mL)	> 80 µM	10 µM (≈ 3.98 µg/mL)	40 µM (≈ 15.9 µg/mL)	> 80 µM	> 80 µM	5 µM (≈ 1.99 µg/mL)	5 µM (≈ 1.99 µg/mL)	1.25 µM (≈ 0.497 µg/mL)	–
C#CCNC(=N)NCCCCCCCCN1CCCCCCCCNC(=N)NC1=O	40 µM (≈ 16.8 µg/mL)	80 µM (≈ 33.6 µg/mL)	5 µM (≈ 2.1 µg/mL)	80 µM (≈ 33.6 µg/mL)	2.5 µM (≈ 1.05 µg/mL)	40 µM (≈ 16.8 µg/mL)	40 µM (≈ 16.8 µg/mL)	80 µM (≈ 33.6 µg/mL)	80 µM (≈ 33.6 µg/mL)	2.5 µM (≈ 1.05 µg/mL)	5 µM (≈ 2.1 µg/mL)	–
C=C(C)CNC(=N)NCCCCCCCCN1CCCCCCCCNC(=N)NC1=O	> 80 µM	40 µM (≈ 17.4 µg/mL)	40 µM (≈ 17.4 µg/mL)	80 µM (≈ 34.9 µg/mL)	20 µM (≈ 8.71 µg/mL)	80 µM (≈ 34.9 µg/mL)	> 80 µM	> 80 µM	40 µM (≈ 17.4 µg/mL)	20 µM (≈ 8.71 µg/mL)	40 µM (≈ 17.4 µg/mL)	–
C/C=C/CNC(=N)NCCCCCCCCN1CCCCCCCCNC(=N)NC1=O	5 µM (≈ 2.18 µg/mL)	5 µM (≈ 2.18 µg/mL)	2.5 µM (≈ 1.09 µg/mL)	20 µM (≈ 8.71 µg/mL)	1.25 µM (≈ 0.545 µg/mL)	5 µM (≈ 2.18 µg/mL)	5 µM (≈ 2.18 µg/mL)	5 µM (≈ 2.18 µg/mL)	1.25 µM (≈ 0.545 µg/mL)	2.5 µM (≈ 1.09 µg/mL)	1.25 µM (≈ 0.545 µg/mL)	Ratio [12]: 1.9; MIC [13]: 36 µM (≈ 15.7 µg/mL); Ratio [14]: 2.4; viability [15]: 100%; MIC [16]: 36 µM (≈ 15.7 µg/mL); Activity [17]: 78%; MIC [18]: 18 µM (≈ 7.84 µg/mL); MIC [19]: 73 µM (≈ 31.8 µg/mL); MIC [20]: 73 µM (≈ 31.8 µg/mL); MIC [21]: 18 µM (≈ 7.84 µg/mL); Activity [22]: 43%; MIC [23]: 4 µM (≈ 1.74 µg/mL); MIC [24]: 18 µM (≈ 7.84 µg/mL)
C[C@@H]1[C@H](O)[C@@H](C)/C=C/C=C/C=C/C=C/C=C/C=C/C=C/[C@H](O[C@@H]2O[C@H](C)[C@@H](O)[C@H](N)[C@@H]2O)C[C@@H]2O[C@](O)(C[C@@H](O)C[C@@H](O)[C@H](O)CC[C@@H](O)C[C@@H](O)CC(=O)O[C@H]1C)C[C@H](O)[C@H]2C(=O)O [AMPHOTERICIN B]	–	–	–	–	–	–	–	–	–	–	–	MIC [13]: 0.27 µM (≈ 0.25 µg/mL); MIC [16]: 2.1 µM (≈ 1.94 µg/mL); MIC [18]: 0.27 µM (≈ 0.25 µg/mL); MIC [19]: 0.135 µM (≈ 0.125 µg/mL); MIC [20]: 1 µM (≈ 0.924 µg/mL); MIC [21]: 0.54 µM (≈ 0.499 µg/mL); MIC [23]: 0.135 µM (≈ 0.125 µg/mL); MIC [24]: 0.135 µM (≈ 0.125 µg/mL)
OC(Cn1cncn1)(Cn1cncn1)c1ccc(F)cc1F [FLUCONAZOLE]	6.5 µM (≈ 1.99 µg/mL)	209 µM (≈ 64 µg/mL)	418 µM (≈ 128 µg/mL)	209 µM (≈ 64 µg/mL)	209 µM (≈ 64 µg/mL)	418 µM (≈ 128 µg/mL)	32 µM (≈ 9.8 µg/mL)	13 µM (≈ 3.98 µg/mL)	209 µM (≈ 64 µg/mL)	0.8 µM (≈ 0.245 µg/mL)	52 µM (≈ 15.9 µg/mL)	–
N=C(N)NCCCCCCCCNCCCCCCCCNC(=N)N [IMINOCTADIENE]	> 80 µM	20 µM (≈ 7.11 µg/mL)	40 µM (≈ 14.2 µg/mL)	40 µM (≈ 14.2 µg/mL)	80 µM (≈ 28.4 µg/mL)	20 µM (≈ 7.11 µg/mL)	40 µM (≈ 14.2 µg/mL)	20 µM (≈ 7.11 µg/mL)	80 µM (≈ 28.4 µg/mL)	80 µM (≈ 28.4 µg/mL)	1.25 µM (≈ 0.444 µg/mL)	–
CCC(C)n1ncn(-c2ccc(N3CCN(c4ccc(OCC5COC(Cn6cncn6)(c6ccc(Cl)cc6Cl)O5)cc4)CC3)cc2)c1=O (stereo not given) [ITRACONAZOLE]	–	–	–	–	–	–	–	–	–	–	–	MIC [13]: 0.04 µM (≈ 0.0282 µg/mL); MIC [16]: 0.04 µM (≈ 0.0282 µg/mL); MIC [18]: 0.35 µM (≈ 0.247 µg/mL); MIC [19]: 0.35 µM (≈ 0.247 µg/mL); MIC [20]: 0.35 µM (≈ 0.247 µg/mL); MIC [21]: 0.02 µM (≈ 0.0141 µg/mL); MIC [23]: 0.35 µM (≈ 0.247 µg/mL); MIC [24]: 0.35 µM (≈ 0.247 µg/mL)
